The text below walks through data of ChEMBL document CHEMBL3632508, “Discovery of α-mangostin as a novel competitive inhibitor against mutant isocitrate dehydrogenase-1” (Bioorg Med Chem Lett, 2015).

The source made the active and inactive calls. No cut-off for these calls is given here.

In series [1] the test system is Isocitrate dehydrogenase [NADP] cytoplasmic (Homo sapiens), O75874 [R132H]. Nature of the series: Inhibition of IDH1-R132H mutant in human MCF10A cells assessed as decrease in histone H3 trimethylated lysine level (H3K4me3) at 5 uM incubated for 30 mins by Western blotting method. In kind it is cell-based. As to conditions: MCF-10A. In short, it runs like this: (§1)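 Isogenic IDH1 (+/R132H) MCF10A cells, compared with IDH1 (+/+) cells, given 5 μM compound; lysed in SDS buffer, protein by BCA, SDS-PAGE, PVDF transfer; probed overnight at 4 °C with H3K4me3, H3K9me3, H3K27me3, H3K36me3 or H3K79me3 antibodies, total H3 as reference; HRP secondary, ECL detection.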
Isocitrate dehydrogenase [NADP] cytoplasmic (Homo sapiens), O75874 [R132H], sequence (O75874 whole entry R132H): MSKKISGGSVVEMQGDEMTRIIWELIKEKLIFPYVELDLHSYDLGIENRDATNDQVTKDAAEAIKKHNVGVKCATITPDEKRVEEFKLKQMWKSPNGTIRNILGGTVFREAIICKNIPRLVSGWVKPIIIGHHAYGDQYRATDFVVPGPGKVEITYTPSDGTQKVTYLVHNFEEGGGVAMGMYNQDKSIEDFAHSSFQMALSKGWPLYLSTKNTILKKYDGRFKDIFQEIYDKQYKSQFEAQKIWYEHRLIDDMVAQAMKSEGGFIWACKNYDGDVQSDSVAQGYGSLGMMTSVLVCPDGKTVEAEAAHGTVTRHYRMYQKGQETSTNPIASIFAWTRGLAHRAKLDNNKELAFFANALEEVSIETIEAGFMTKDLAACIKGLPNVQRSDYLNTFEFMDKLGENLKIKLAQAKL

The nature of series [2]: Cytotoxicity against IDH1 expressing human MCF10A cells assessed as cell viability at 5 uM after 24 hrs by hemacytometer counting method. In kind it is cell-based. As to conditions: mcf-10a. In outline:
(§2)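 Isogenic CRISPR-made IDH1 (+/+) and IDH1 (+/R132H) MCF10A cells seeded at 5.0 × 10⁴ per well, exposed to 5 μM compound, harvested at indicated times (24 h), viable cells counted by hemacytometer; mean ± standard deviation, Student t-test, n = 6.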

Series [3] relates to Isocitrate dehydrogenase [NADP] cytoplasmic (Homo sapiens), O75874 [R132H]. Nature of the series: Inhibition of IDH1-R132H mutant in human MCF10A cells assessed as increase in 5-fC level at 5 uM incubated for 24 hrs by DAPI staining based fluorescence microscopy. It is filed as cell-based. To be noted: MCF-10A. In short, it runs like this:
(§3)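 Isogenic IDH1 (+/+) and (+/R132H) MCF10A cells on coverslips (5 × 10⁴ per well), 16 h at 37 °C, then 5 μM compound for 24 h; fixed in 4% paraformaldehyde, blocked, stained overnight with anti-5mC, 5hmC or 5fC antibodies; FITC secondary with DAPI, imaged by fluorescence microscopy.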

Series [4] in a line: Cytotoxicity against IDH1-R132H mutant expressing human MCF10A cells assessed as cell viability at 5 uM after 24 hrs by hemacytometer counting method. In kind it is cell-based. As to conditions: mcf-10a. In short, it runs like this: as §2
Series [5] has as its target Isocitrate dehydrogenase [NADP] cytoplasmic (Homo sapiens, UniProt O75874, R132H). Nature of the series: Competitive inhibition of IDH1-R132H mutant (unknown origin) using a-ketoglutarate and NADPH as substrate by steady state kinetic analysis. In outline: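 IDH1-R132H in buffer of 150 mM NaCl, 20 mM Tris–Cl pH 7.5, 10 mM MnCl₂, 150 μM β-NADPH, 0.03% (w/v) BSA; α-ketoglutarate varied to reach maximal activity; steady-state kinetic parameters fitted with an enzyme kinetics module.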

Series [6] deals with Isocitrate dehydrogenase [NADP] cytoplasmic (Homo sapiens), O75874 [R132H]. Nature of the series: Inhibition of IDH1-R132H mutant in human MCF10A cells assessed as increase in 5-hmC level at 5 uM incubated for 24 hrs by DAPI staining based fluorescence microscopy. In kind it is cell-based. As to conditions: MCF-10A. In short, it runs like this: as §3
For series [7] the test system is unchanged. Nature of the series: Inhibition of IDH1-R132H mutant in human MCF10A cells assessed as decrease in histone H3 trimethylated lysine level (H3K79me3) at 5 uM incubated for 30 mins by Western blotting method. It is filed as cell-based. As to conditions: MCF-10A. In outline: as §1
Series [8] has the same test system. Nature of the series: Inhibition of IDH1-R132H mutant in human MCF10A cells assessed as decrease in 5-methylcytosine level at 5 uM incubated for 24 hrs by DAPI staining based fluorescence microscopy. In kind it is cell-based. To be noted: MCF-10A. In short, it runs like this: as §3
The test system is the same in series [9]. Nature of the series: Inhibition of IDH1-R132H mutant in human MCF10A cells assessed as decrease in histone H3 trimethylated lysine level (H3K27me3) at 5 uM incubated for 30 mins by Western blotting method. As to conditions: MCF-10A. In kind it is cell-based. In short, it runs like this:
as §1

The test system is the same in series [10]. Nature of the series: Inhibition of IDH1-R132H mutant in human MCF10A cells assessed as decrease in histone H3 trimethylated lysine level (H3K36me3) at 5 uM incubated for 30 mins by Western blotting method. In kind it is cell-based. To be noted: MCF-10A. In outline:
as §1

The test system is the same in series [11]. Nature of the series: Inhibition of IDH1-R132H mutant in human MCF10A cells assessed as decrease in histone H3 trimethylated lysine level (H3K9me3) at 5 uM incubated for 30 mins by Western blotting method. It is filed as cell-based. As to conditions: MCF-10A. In short, it runs like this: as §1
The target in series [12] is Isocitrate dehydrogenase [NADP] cytoplasmic (Homo sapiens) (UniProt O75874). Nature of the series: Inhibition of human IDH1 expressed in IPTG-induced Escherichia coli BL21 cells assessed as reduction of NADP+ to NADPH after 5 mins by spectrophotometry. Also on record: concentration or dose not given beside the values.
Isocitrate dehydrogenase [NADP] cytoplasmic (Homo sapiens), sequence (O75874 whole entry): as the sequence (O75874 whole entry R132H) above, with H132R counted along it
In series [13] the test system is Isocitrate dehydrogenase [NADP] cytoplasmic (Homo sapiens), O75874 [R132H]. Nature of the series: Inhibition of human IDH1 R132H mutant expressed in IPTG-induced Escherichia coli BL21 cells assessed as oxidation of NADPH to NADP+ after 5 mins by spectrophotometry. More on the design: concentration or dose not given beside the values.

Isocitrate dehydrogenase [NADP] cytoplasmic, sequence (O75874 2-414 R132H limits assumed): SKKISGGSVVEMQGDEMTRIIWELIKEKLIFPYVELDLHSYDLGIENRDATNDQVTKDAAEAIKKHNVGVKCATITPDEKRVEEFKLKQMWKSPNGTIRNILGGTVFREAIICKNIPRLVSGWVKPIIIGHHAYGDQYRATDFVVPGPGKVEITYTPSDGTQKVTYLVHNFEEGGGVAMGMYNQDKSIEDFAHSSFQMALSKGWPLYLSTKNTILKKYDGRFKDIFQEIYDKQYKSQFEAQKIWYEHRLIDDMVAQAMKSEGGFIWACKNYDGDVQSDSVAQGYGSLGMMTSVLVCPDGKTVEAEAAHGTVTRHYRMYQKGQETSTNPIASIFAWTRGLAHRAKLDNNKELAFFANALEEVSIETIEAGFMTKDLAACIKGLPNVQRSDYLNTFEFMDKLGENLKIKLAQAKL

`COc1c(O)cc2oc3cc(O)c(CC=C(C)C)c(O)c3c(=O)c2c1CC=C(C)C` [MANGOSTIN]: the inhibition entry in series [1], in series [3], in series [6], in series [7], in [8] and in series [9] was “Active” each time. Also, the inhibition result in series [10] and in series [11] was “Active” each time. Also, the Activity result in [2] and in series [4] was “Non-toxic” in each case. Moreover, the Ki in series [5] (read-out: Ki) was determined as 2.85 µM.
As to `CCN(CC)C(=O)Oc1cc2oc3cc(O)c(OC)c(CC=C(C)C)c3c(=O)c2c(O)c1CC=C(C)C`, the inhibitory constant (Ki) entry in series [5] is “Not Active”.
Same read-out and setting: next, `COc1c(OC(=O)N2CCOCC2)cc2oc3cc(O)c(CC=C(C)C)c(O)c3c(=O)c2c1CC=C(C)C`: “Not Active”.
`C=CCOc1cc2oc3cc(O)c(CC=C(C)C)c(O)c3c(=O)c2c(CC=C(C)C)c1OC`: the Ki in series [5] (read-out: Ki) turned out to be 17.4 µM.
With `C=CCOc1cc2oc3cc(O)c(OC)c(CC=C(C)C)c3c(=O)c2c(O)c1CC=C(C)C`, in series [5], the Ki result is listed as “Not Active”.
Regarding `COc1cc2oc3cc(O)c(OC)c(CC=C(C)C)c3c(=O)c2c(O)c1CC=C(C)C`, the Ki in [5] (read-out: Ki) is 12 µM.
Take `CC(C)=CCc1c(O)cc2oc3cc(O)c(OCc4cn(CC(=O)OC(C)(C)C)nn4)c(CC=C(C)C)c3c(=O)c2c1O`: in series [5], the inhibition constant (Ki) entry was “Not Active”.
On to `CC(C)=CCc1c(O)cc2oc3cc(O)c(O)c(CC=C(C)C)c3c(=O)c2c1O`, for which, in series [5] (read-out: Ki), the inhibitory constant (Ki) amounted to 3.17 µM.
In the case of `CCN(CC)C(=O)Oc1cc2oc3cc(O)c(CC=C(C)C)c(O)c3c(=O)c2c(CC=C(C)C)c1OC`, in series [5], the Ki result is “Not Active”.
Take `C=C(C)C(C)CC[C@@H](C)[C@H]1CC[C@@]2(C)[C@@H]3CC[C@H]4C(C)(C)C(=O)CC[C@]4(C)C3=CC[C@]12C` (some centres undefined): the results for the Activity in series [12] and in series [13] were 106% and 124%, respectively.
Taken in the same sequence, the figures for `CC(C)=CCc1c(O)c(CC=C(C)C)c2oc3c(O)ccc(O)c3c(=O)c2c1O` were 89.9% and 93.9%.
For the compound `Cc1cc(=O)c2c(O)c3c(cc2o1)OC(C)(C)[C@@H](O)C3`, the Activity in series [12] was found to be 98.2%; in series [13] it was 105%.
Consider `O=C(/C=C/c1ccccc1)NCCCCNC(=O)c1ccc(O)cc1`, for which the Activity was 100% in series [12] and 106% in series [13].
Consider `O=C(O)[C@H]1O[C@@H](Oc2cc3oc(-c4ccc(O)cc4)cc(=O)c3c(O)c2O)[C@H](O)[C@@H](O)[C@@H]1O`, for which the values for the Activity in series [12] and in series [13] were 88.8% and 91.5%, respectively.
